Assay results from ChEMBL document CHEMBL1122671, “Anticonvulsant activity of some 4-aminobenzamides” (J Med Chem, 1984).
Calls of active or inactive are those of the source.

What was measured:
[1] = system: Mus musculus; assay: Evaluated for toxicity by using rotarod test at in mice 30 min; - = No activity at 600 mg/kg.; type: organism-based; parameters: dose 600 mg/kg; conditions: in vivo, 0.5 h
Procedure, shortened: (§1)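 Neurotoxicity in male Carworth Farms number-one mice dosed ip in 30% PEG 400 at 30, 100, 300 and sometimes 600 mg/kg, tested 30 min or 4 h later. Mice placed on a 1-in. knurled rod rotating at 6 rpm; toxicity means failure to stay on the rod for 1 min. Scored by the lowest toxic dose; footnotes record loss of righting reflex or lethality.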

[2] = system: Mus musculus; assay: Anticonvulsant activity against MES (maximal electroshock) induced seizure in mice at 30 min; + = Activity at 600 mg/kg.; type: functional, organism-based; parameters: dose 600 mg/kg
Procedure, shortened: (§2)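 Male Carworth Farms number-one mice; compounds in 30% polyethylene glycol 400, given ip at 30, 100 and 300 mg/kg, some also at 600 mg/kg. Maximal electroshock challenge at 30 min or 4 h after dosing. Scored by the lowest dose giving protection (++++ 30, +++ 100, ++ 300, + 600 mg/kg; - none at 600).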

[3] = system: Mus musculus; assay: Evaluated for toxicity by using rotarod test in mice at 4 hr; - = No activity at 600 mg/kg.; type: organism-based; parameters: dose 600 mg/kg; conditions: in vivo; procedure, shortened: as §1
[4] = system: Mus musculus; assay: Anticonvulsant activity against MES (maximal electroshock) induced seizure in mice at 4 hr; - = No activity at 600 mg/kg.; type: functional, organism-based; parameters: dose 600 mg/kg; procedure, shortened: as §2
[5] = system: Mus musculus; assay: Anticonvulsant activity against scMet (subcutaneous metrazole) induced seizure in mice at 4 hr; - = No activity at 600 mg/kg.; type: functional, organism-based; parameters: dose 600 mg/kg
Procedure, shortened: (§3)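 Male Carworth Farms number-one mice dosed ip (30% PEG 400) at 30, 100, 300 and in some cases 600 mg/kg. Pentylenetetrazole 85 mg/kg given sc as a 0.5% solution in the posterior midline, at 30 min or 4 h. Protection means no clonic spasm of at least 5 s within 30 min. Scored by the lowest protective dose.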

[6] = system: Mus musculus; assay: Anticonvulsant activity against scMet (subcutaneous metrazole) induced seizure in mice at 30 min; - = No activity at 600 mg/kg.; type: functional, organism-based; parameters: dose 600 mg/kg; procedure, shortened: as §3
[7] = system: Mus musculus; assay: Anticonvulsant activity against scMet (subcutaneous metrazole) induced seizure in mice at 4 hr; ++ = Activity at 300 mg/kg.; type: functional, organism-based; parameters: dose 300 mg/kg
[8] = system: Mus musculus; assay: Anticonvulsant activity against MES (maximal electroshock) induced seizure in mice at 4 hr; +++ = Activity at 100 mg/kg.; type: functional, organism-based; parameters: dose 100 mg/kg
Procedure, shortened: (§4)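 Male Carworth Farms number-one mice received the compound ip in 30% polyethylene glycol 400. Doses were 30, 100 and 300 mg/kg, with 600 mg/kg in some cases. Maximal electroshock seizure protection was scored at 30 min and 4 h after dosing. Activity is coded by the lowest effective dose.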

[9] = organism: Mus musculus; assay: Evaluation of neurologic deficit by rotarod procedure in mice; type: functional
Procedure, shortened: (§5)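 Male Carworth Farms number-one mice were dosed ip (30% PEG 400 vehicle) and placed on a 1-in. knurled plastic rod rotating at 6 rpm. Neurotoxicity meant failure to stay on the rod for 1 min. TD50 was determined graphically.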

[10] = system: Mus musculus; assay: Evaluated for toxicity by using rotarod test in mice at 4 hr; ++ = Activity at 300 mg/kg.; type: organism-based; parameters: dose 300 mg/kg; conditions: in vivo; procedure, shortened: as §1
[11] = system: Mus musculus; assay: Evaluated for toxicity by using rotarod test at in mice 30 min; +++ = Activity at 100 mg/kg, *-Loss of righting reflex at less than 300 mg/kg; type: organism-based; conditions: in vivo, 0.5 h; procedure, shortened: as §1
[12] = organism: Mus musculus; assay: Evaluation of inhibitory activity against scMet induced convulsions in mice; NA = No activity.; type: functional, organism-based
[13] = Protective index (PI) which is defined as the ratio of TD50 to the ED50 (MES).; type: functional
Procedure, shortened: (§6)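 Both values come from ip dosing in 30% PEG 400 to male Carworth Farms number-one mice and were derived by the graphical method.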

[14] = system: Mus musculus; assay: Evaluation of neurologic deficit by rotarod procedure in mice*-No activity at 300 mg/kg; type: functional; procedure, shortened: as §5
[15] = system: Mus musculus; assay: Evaluated for toxicity by using rotarod test at in mice 30 min; +++ = Activity at 100 mg/kg, *-Loss of righting reflex at less than 300 mg/kg,LD50 less than 600 mg/kg; type: organism-based; conditions: in vivo, 0.5 h; procedure, shortened: as §1
[16] = system: Mus musculus; assay: Anticonvulsant activity against MES (maximal electroshock) induced seizure in mice at 4 hr; d = No Activity at 300 mg/kg.; type: functional, organism-based; parameters: dose 300 mg/kg; procedure, shortened: as §4
[17] = system: Mus musculus; assay: Anticonvulsant activity against scMet (subcutaneous metrazole) induced seizure in mice at 4 hr; d = No activity at 300 mg/kg.; type: functional, organism-based; parameters: dose 300 mg/kg
[18] = Protective index (PI) which is defined as the ratio of TD50 to the ED50 (ScMet).; type: functional; procedure, shortened: as §6
[19] = organism: Mus musculus; assay: Evaluation of inhibitory activity against scMet induced convulsions in mice; type: functional
[20] = system: Mus musculus; assay: Anticonvulsant activity against scMet (subcutaneous metrazole) induced seizure in mice at 30 min; d = No activity at 300 mg/kg.; type: functional, organism-based; parameters: dose 300 mg/kg
[21] = system: Mus musculus; assay: Anticonvulsant activity against MES (maximal electroshock) induced seizure in mice at 30 min; +++ = Activity at 100 mg/kg.; type: functional, organism-based; parameters: dose 100 mg/kg; procedure, shortened: as §4
[22] = organism: Mus musculus; assay: Evaluation of inhibitory activity aagainst MES induced convulsions in mice.; type: functional
Procedure, shortened: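 Quantitative MES test in male Carworth Farms number-one mice. Compound in 30% polyethylene glycol 400, given ip at graded doses. Median effective dose (ED50) read by the graphical method.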

[23] = system: Mus musculus; assay: Evaluated for toxicity by using rotarod test at in mice 30 min; +++ indicates activity at 100 mg/kg *-Loss of righting reflex at less than 600 mg/kg; type: organism-based; conditions: in vivo, 0.5 h; procedure, shortened: as §1
[24] = system: Mus musculus; assay: Evaluated for toxicity by using rotarod test in mice at 4 hr; ++ indicates activity at 300 mg/kg.; type: organism-based; parameters: dose 300 mg/kg; conditions: in vivo; procedure, shortened: as §1
[25] = system: Mus musculus; assay: Anticonvulsant activity against MES (maximal electroshock) induced seizure in mice at 4 hr; +++ indicates activity at 100 mg/kg.; type: functional, organism-based; parameters: dose 100 mg/kg; procedure, shortened: as §4
[26] = system: Mus musculus; assay: Anticonvulsant activity against scMet (subcutaneous metrazole) induced seizure in mice at 4 hr; ++ indicates activity at 300 mg/kg.; type: functional, organism-based; parameters: dose 300 mg/kg
[27] = system: Mus musculus; assay: Evaluated for toxicity by using rotarod test in mice at 4 hr; + indicates activity at 600 mg/kg.; type: organism-based; parameters: dose 600 mg/kg; conditions: in vivo; procedure, shortened: as §1
[28] = system: Mus musculus; assay: Anticonvulsant activity against MES (maximal electroshock) induced seizure in mice at 4 hr; ++ = Activity at 300 mg/kg.; type: functional, organism-based; parameters: dose 300 mg/kg; procedure, shortened: as §4
[29] = system: Mus musculus; assay: Anticonvulsant activity against scMet (subcutaneous metrazole) induced seizure in mice at 30 min; ++ indicates activity at 600 mg/kg.; type: functional, organism-based; parameters: dose 600 mg/kg
[30] = system: Mus musculus; assay: Anticonvulsant activity against scMet (subcutaneous metrazole) induced seizure in mice at 4 hr; ++ indicates activity at 600 mg/kg.; type: functional, organism-based; parameters: dose 600 mg/kg
[31] = system: Mus musculus; assay: Evaluated for toxicity by using rotarod test at in mice 30 min; ++ indicates activity at 300 mg/kg,*-Loss of righting reflex at less than 300 mg/kg; type: organism-based; conditions: in vivo, 0.5 h; procedure, shortened: as §1
[32] = system: Mus musculus; assay: Anticonvulsant activity against MES (maximal electroshock) induced seizure in mice at 30 min; - = no activity observed at 600 mg/Kg; type: functional, organism-based; procedure, shortened: as §4
[33] = system: Mus musculus; assay: Anticonvulsant activity against MES (maximal electroshock) induced seizure in mice at 4 hr; - = no activity observed at 600 mg/Kg; type: functional, organism-based; procedure, shortened: as §4
[34] = system: Mus musculus; assay: Evaluated for toxicity by using rotarod test in mice at 4 hr; - = no activity observed at 600 mg/Kg; type: organism-based; conditions: in vivo; procedure, shortened: as §1
[35] = system: Mus musculus; assay: Anticonvulsant activity against scMet (subcutaneous metrazole) induced seizure in mice at 30 min; - = no activity observed at 600 mg/Kg; type: functional, organism-based
[36] = system: Mus musculus; assay: Anticonvulsant activity against scMet (subcutaneous metrazole) induced seizure in mice at 4 hr; - = no activity observed at 600 mg/Kg; type: functional, organism-based
[37] = system: Mus musculus; assay: Evaluated for toxicity by using rotarod test at in mice 30 min; - = no activity observed at 600 mg/Kg; type: organism-based; conditions: in vivo, 0.5 h; procedure, shortened: as §1
[38] = system: Mus musculus; assay: Anticonvulsant activity against scMet (subcutaneous metrazole) induced seizure in mice at 30 min; ++ = Activity at 300 mg/kg.; type: functional, organism-based; parameters: dose 300 mg/kg
[39] = system: Mus musculus; assay: Evaluated for toxicity by using rotarod test at in mice 30 min; +++ = Activity at 100 mg/kg,*-Loss of righting reflex at less than 300 mg/kg; type: organism-based; conditions: in vivo, 0.5 h; procedure, shortened: as §1

CNC(=O)c1ccc(N)cc1
Toxicity [1]: Not toxic | Activity [2]: Activity at 600 mg/kg | Toxicity [3]: Not toxic | Activity [4]: Not toxic | Activity [5]: Not toxic | Activity [6]: Not toxic

Nc1ccc(C(=O)NCc2ccccc2)cc1
Activity [7]: Activity at 100 mg/kg | Activity [8]: Activity at 100 mg/kg | TD50 [9]: 83.4 mg/kg | Toxicity [10]: Activity at 100 mg/kg, *-Loss of righting reflex at < 300 mg/kg | Activity [6]: Not toxic | Toxicity [11]: Activity at 100 mg/kg, *-Loss of righting reflex at < 300 mg/kg | ED50 [12]: inactive | PI [13]: 3.6

CCCCNC(=O)c1ccc(N)cc1
TD50 [14]: 105 mg/kg | Toxicity [15]: Activity at 100 mg/kg, *-Loss of righting reflex at < 300mg/kg,LD50 < 600 mg/kg | Activity [16]: No activity | Toxicity [10]: Activity at 100 mg/kg, *-Loss of righting reflex at < 300mg/kg,LD50 < 600 mg/kg | Activity [17]: No activity | PI [18]: 1.3 | ED50 [19]: 83 mg/kg | Activity [20]: No activity | PI [13]: 2.2 | Activity [21]: Activity at 100 mg/kg

CN(Cc1ccccc1)C(=O)c1ccc(N)cc1
ED50 [22]: 52.6 mg/kg | Toxicity [23]: activity at 100 mg/kg *-Loss of righting reflex at less than 600 mg/kg | TD50 [9]: 98.1 mg/kg | Toxicity [24]: activity at 100 mg/kg *-Loss of righting reflex at less than 600 mg/kg | Activity [25]: Activity at 100 mg/kg | Activity [26]: Activity at 100 mg/kg | PI [18]: 1.2 | ED50 [19]: 81.7 mg/kg | PI [13]: 1.9 | Activity [21]: Activity at 100 mg/kg

CCCNC(=O)c1ccc(N)cc1
Toxicity [27]: activity at 300 mg/kg,*-Loss of righting reflex at less than 300 mg/kg | Activity [28]: Activity at 100 mg/kg | Activity [29]: Activity at 100 mg/kg | Activity [30]: Activity at 100 mg/kg | Toxicity [31]: activity at 300 mg/kg,*-Loss of righting reflex at less than 300 mg/kg | Activity [21]: Activity at 100 mg/kg

Nc1ccc(C(=O)NC(c2ccccc2)c2ccccc2)cc1
Activity [32]: Not toxic | Activity [33]: Not toxic | Toxicity [34]: Not toxic | Activity [35]: Not toxic | Activity [36]: Not toxic | Toxicity [37]: Not toxic

CCCN(CCC)C(=O)c1ccc(N)cc1
Activity [7]: Activity at 100 mg/kg | Activity [38]: Activity at 100 mg/kg | Activity [28]: Activity at 100 mg/kg | TD50 [9]: 116 mg/kg | Toxicity [39]: Activity at 100 mg/kg,*-Loss of righting reflex at < 300 mg/kg | Toxicity [10]: Activity at 100 mg/kg,*-Loss of righting reflex at < 300 mg/kg | ED50 [12]: inactive | PI [13]: 1.9 | Activity [21]: Activity at 100 mg/kg
